Experimental data pooled from the literature.
Lines come from different studies, so protocols differ.
Cell line: T47D
Effect on: cell growth or viability

Structure (SMILES) | test | conditions | endpoint | value
O=C1C[C@@H](c2ccc(O)cc2)Oc2cc(O)cc(O)c21 | MTT | 48 h | IC50 | 4170 nM
CC/C(=C(/c1ccc(OCCNC)cc1)c1ccc(B2OC(C)(C)C(C)(C)O2)cc1)c1ccccc1 |  | 5 days | IC50 | 8730 nM
CCCCCCCC(=O)NCC(=O)OC | MTT | 10 µM, 48 h | inhibition | 23%
COc1ccccc1/C=C/C(=O)c1ccc(OC)c(S(N)(=O)=O)c1 | SRB | 10 µM | inhibition | 83%
COc1ccc(-c2ccc(-c3ccc(C(=N)N)nc3)s2)cc1 | SRB |  | GI50 | 1920 nM
COc1ccc(C(=O)/C=C/c2cccc(Cl)c2)cc1S(N)(=O)=O | SRB | 48 h | GI50 | 2100 nM
COc1ccc(-c2ccc(-c3ccc(C(=N)N)nc3)s2)cc1Cl | SRB |  | GI50 | 1990 nM
COc1cccc(Oc2ccccc2NC(=O)CNC(=O)c2cccc3ccccc23)c1 | SRB | 48 h | GI50 | 138 nM
O=C1Nc2ccccc2C1=NNc1nnc2n1N=C(c1ccccc1)CS2 | SRB | 10 µM | inhibition | 36%
CC[C@H](C)C(=O)O[C@H]1C[C@H](O)C=C2C=C[C@H](C)[C@H](CC[C@@H](O)C[C@@H](O)CC(=O)O)[C@H]21 | SRB | 72 h | IC50 | 133 µg/mL
CC/C(=C(\c1ccc(O)cc1)c1ccc(OCCNC)cc1)c1ccccc1 |  | 5 days | IC50 | 4290 nM
